In assay [1] the target is Telomerase reverse transcriptase (Homo sapiens, UniProt O14746). The experiment in a line: Inhibitory activity of telomerase was measured using the TRAP assay. In short, it runs like this:
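Cell-free modified TRAP with extracts from exponentially growing A2780 ovarian carcinoma cells. 0.04 μg protein was incubated with TS primer, dNTPs (50 μM each) and [α-32P]dCTP in TRAP buffer (pH 8.3, 68 mM KCl) ± agent, up to 50 μM final, for 20 min at 25 °C. Then 80 °C for 5 min, CX primer plus Taq, 31 PCR cycles. Products read by gel phosphorimaging/autoradiography or filter scintillation counting. IC50 taken as 50% inhibition relative to controls.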

The next assay relates to SK-OV-3. In words: In vitro cytotoxicity against SKOV-3 ovarian cells using the sulforhodamine B(SRB) assay. The format is functional, cell-based. The note with it: Homo sapiens. In short, it runs like this: (§1)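 SRB growth assay. 3000–6000 cells were seeded and attached overnight. Agents were dissolved at 500 μM in water and added in quadruplicate at final 0.05, 0.25, 1, 5 and 25 μM. After 96 h, cells were fixed with cold 10% TCA and stained with 0.4% SRB. A540 was expressed as percent of untreated control and the 50% growth-inhibitory concentration was derived.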

Another assay relates to A2780. In words: In vitro cytotoxicity against A2780 ovarian cells using the sulforhodamine B(SRB) assay. The format is functional, cell-based. The conditions noted are these: Homo sapiens. In short, it runs like this:
as §1

Another assay relates to CH1. In words: In vitro cytotoxicity against CH1 ovarian cells using the sulforhodamine B(SRB) assay. The format is functional, cell-based. The conditions noted are these: Homo sapiens. Put shortly:
as §1

IC50 data for 18 compounds are collected here from ChEMBL document CHEMBL1131409, “Human telomerase inhibition by regioisomeric disubstituted amidoanthracene-9,10-diones” (J Med Chem, 1998).

Broadly, the IC50 is the concentration at which inhibition is half-maximal. A high value points to weaker potency.

Telomerase reverse transcriptase, sequence (O14746 whole entry): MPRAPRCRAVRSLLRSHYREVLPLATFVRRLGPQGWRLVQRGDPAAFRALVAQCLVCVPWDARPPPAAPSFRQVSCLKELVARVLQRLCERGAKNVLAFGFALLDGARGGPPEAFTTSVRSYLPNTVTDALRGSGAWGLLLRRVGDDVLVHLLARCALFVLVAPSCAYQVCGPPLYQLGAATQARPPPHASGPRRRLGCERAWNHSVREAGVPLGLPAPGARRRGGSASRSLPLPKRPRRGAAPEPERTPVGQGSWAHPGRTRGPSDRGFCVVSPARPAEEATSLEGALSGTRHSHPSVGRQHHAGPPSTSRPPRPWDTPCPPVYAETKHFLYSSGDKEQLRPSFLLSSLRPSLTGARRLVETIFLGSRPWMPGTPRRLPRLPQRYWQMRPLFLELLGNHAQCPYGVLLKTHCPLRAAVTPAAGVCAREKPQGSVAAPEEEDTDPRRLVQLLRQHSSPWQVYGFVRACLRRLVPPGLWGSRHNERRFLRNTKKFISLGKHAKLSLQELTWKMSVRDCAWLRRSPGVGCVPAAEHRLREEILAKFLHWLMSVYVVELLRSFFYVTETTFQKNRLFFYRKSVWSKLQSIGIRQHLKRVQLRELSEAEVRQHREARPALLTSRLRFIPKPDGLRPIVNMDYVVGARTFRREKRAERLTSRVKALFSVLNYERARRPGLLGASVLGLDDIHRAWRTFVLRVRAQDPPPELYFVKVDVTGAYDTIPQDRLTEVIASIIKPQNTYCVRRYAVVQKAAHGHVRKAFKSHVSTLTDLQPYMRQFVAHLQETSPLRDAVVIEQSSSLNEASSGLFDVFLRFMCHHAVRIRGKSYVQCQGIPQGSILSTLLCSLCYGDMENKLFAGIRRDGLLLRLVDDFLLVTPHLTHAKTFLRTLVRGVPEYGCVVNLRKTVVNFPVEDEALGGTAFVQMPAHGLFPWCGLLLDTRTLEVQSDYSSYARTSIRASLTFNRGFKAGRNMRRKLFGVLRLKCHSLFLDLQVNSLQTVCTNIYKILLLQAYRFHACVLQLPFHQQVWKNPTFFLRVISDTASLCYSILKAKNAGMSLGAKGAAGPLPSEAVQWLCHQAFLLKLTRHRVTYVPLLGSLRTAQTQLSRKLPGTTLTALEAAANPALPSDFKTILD

In turn, `C[N+](C)(C)CCC(=O)Nc1ccc(NC(=O)CC[N+](C)(C)C)c2c1C(=O)c1ccccc1C2=O` yielded an IC50 in assay [1] of 7 µM.
For `CCN(CC)CCC(=O)Nc1ccc(NC(=O)CCN(CC)CC)c2c1C(=O)c1ccccc1C2=O`, the half-maximal inhibitory concentration (IC50) in the assay with SK-OV-3 was determined as 1400 nM; in the assay with A2780 it was 200 nM; in the assay with CH1 it was 260 nM.
`C[N+]1(CCC(=O)Nc2cccc3c2C(=O)c2cccc(NC(=O)CC[N+]4(C)CCOCC4)c2C3=O)CCOCC1`: the IC50 in the assay on SK-OV-3 came out at 2900 nM; in assay [1], 13.2 µM; in the assay with A2780, 1900 nM; in the assay on CH1 it was 1800 nM.
Turning to `C[N+]1(CCC(=O)Nc2ccc(NC(=O)CC[N+]3(C)CCCC3)c3c2C(=O)c2ccccc2C3=O)CCCC1`, the IC50 with SK-OV-3 came to 37000 nM; in assay [1] it was 5 µM; in the assay on A2780 it was 1500 nM; in the assay on CH1, 4500 nM.
In the case of `O=C(CCN1CCCC1)Nc1cccc2c1C(=O)c1cccc(NC(=O)CCN3CCCC3)c1C2=O`, the results for the half-inhibitory concentration (IC50) in the assay with SK-OV-3, with A2780 and with CH1 were 530 nM, 320 nM and 360 nM, respectively.
Taken in the same sequence, the figures for `C[N+]1(CCC(=O)Nc2ccc3c(c2)C(=O)c2ccc(NC(=O)CC[N+]4(C)CCCC4)cc2C3=O)CCCC1` were 2000 nM, 560 nM and 1350 nM.
As to `CC[N+](C)(CC)CCC(=O)Nc1ccc(NC(=O)CC[N+](C)(CC)CC)c2c1C(=O)c1ccccc1C2=O`, the IC50 with SK-OV-3 was > 25000 nM; in assay [1], 3.1 µM; in the assay on A2780, 4250 nM; in the assay with CH1, 6300 nM.
As to `C[N+]1(CCC(=O)Nc2cccc3c2C(=O)c2cccc(NC(=O)CC[N+]4(C)CCCCC4)c2C3=O)CCCCC1`, the IC50 was 8300 nM in the assay with SK-OV-3, 8.6 µM in assay [1], 2000 nM in the assay on A2780 and 2100 nM with CH1.
As for `CCN(CC)CCC(=O)Nc1cccc2c1C(=O)c1cccc(NC(=O)CCN(CC)CC)c1C2=O`, the IC50 amounted to 620 nM with SK-OV-3, 2.7 µM in assay [1], 320 nM with A2780 and 320 nM in the assay with CH1.
For `O=C(CCN1CCCC1)Nc1ccc2c(c1)C(=O)c1cc(NC(=O)CCN3CCCC3)ccc1C2=O`, the IC50 in the assay on SK-OV-3 worked out at 2300 nM; in assay [1] it was 2 µM; in the assay on A2780, 1200 nM; in the assay on CH1 it was 1800 nM.
For `CN(C)CCC(=O)Nc1cccc2c1C(=O)c1c(NC(=O)CCN(C)C)cccc1C2=O`, in that order: 1650 nM, 6.4 µM, 330 nM and 1350 nM.
`CC[N+](C)(CC)CCC(=O)Nc1ccc2c(c1)C(=O)c1ccc(NC(=O)CC[N+](C)(CC)CC)cc1C2=O`: the IC50 in the assay on SK-OV-3 came out at 6400 nM; in the assay on A2780, 2100 nM; with CH1, 1900 nM.
Take `O=C(CCN1CCOCC1)Nc1ccc2c(c1)C(=O)c1ccc(NC(=O)CCN3CCOCC3)cc1C2=O`: the IC50 with SK-OV-3 was > 25000 nM; in the assay with A2780, > 25000 nM; in the assay with CH1, 14000 nM.
Turning to `C[N+]1(CCC(=O)Nc2cccc3c2C(=O)c2c(NC(=O)CC[N+]4(C)CCCCC4)cccc2C3=O)CCCCC1`, the IC50 in the assay with SK-OV-3 worked out at 4600 nM; in assay [1], 7.8 µM; in the assay with A2780 it was 520 nM; with CH1 it was 1120 nM.
For `CC[N+](C)(CC)CCC(=O)Nc1cccc2c1C(=O)c1cccc(NC(=O)CC[N+](C)(CC)CC)c1C2=O`, the IC50 in the assay on SK-OV-3 is 10000 nM; in assay [1], 16.8 µM; with A2780 it was 1900 nM; with CH1, 2050 nM.
Turning to `O=C(CCN1CCCC1)Nc1ccc(NC(=O)CCN2CCCC2)c2c1C(=O)c1ccccc1C2=O`, the IC50 in the assay on SK-OV-3 is 390 nM; in the assay on A2780 it was 2.5 nM; with CH1, 19 nM.
As for `O=C(CCN1CCCC1)Nc1cccc2c1C(=O)c1c(NC(=O)CCN3CCCC3)cccc1C2=O`, the IC50 with SK-OV-3 amounted to 1200 nM; in the assay with A2780 it was 295 nM; with CH1, 1280 nM.
Compound `CN(C)CCC(=O)Nc1ccc2c(c1)C(=O)c1ccc(NC(=O)CCN(C)C)cc1C2=O` displayed an IC50 in assay [1] of 4.1 µM.
